Reference: ChEMBL document CHEMBL3526049 (Drug Metab Dispos, 2012)

How the values were obtained:
Settings in all cases: in vivo
Rattus norvegicus [1] = assay: Cmax in wild-type Sprague-Dawley rat treated with loperamide at 10 mg/kg, po by LC-MS/MS analysis; assay type: ADME, organism-based; set-up: dose 10 mg/kg, route oral
Procedure, shortened: (§1)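 Male Sprague-Dawley rats (knockout or wild type matched for age and weight), femoral artery and vein cannulated, at least 2 days recovery. Crossover design: IV bolus 1 mg/kg on day 0 (saline with 0.2 M equivalents HCl), oral gavage 10 mg/kg on day 3 (water with 0.2 M equivalents HCl). Arterial plasma sampled to 24 h (Mdr1a oral arm to 4 h). Analysed by LC-MS/MS and noncompartmental analysis.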

Rattus norvegicus [2] = assay: Cmax in MDR1A knockout Sprague-Dawley rat treated with loperamide at 10 mg/kg, po by LC-MS/MS analysis; assay type: ADME, organism-based; set-up: dose 10 mg/kg, route oral; procedure, shortened: as §1
Rattus norvegicus [3] = assay: AUC (0 to 4 hrs) in MDR1A knockout Sprague-Dawley rat treated with loperamide at 10 mg/kg, po by LC-MS/MS analysis; assay type: ADME, organism-based, Plasma; set-up: time < 4 hr, dose 10 mg/kg, route oral
Rattus norvegicus [4] = assay: Ratio of AUC (0 to 4 hrs) for metabolite to AUC (0 to 4 hrs) for parent compound in BCRP knockout Sprague-Dawley rat at 10 mg/kg, po by LC-MS/MS analysis; assay type: ADME, organism-based; set-up: dose 10 mg/kg, route oral
Rattus norvegicus [5] = assay: AUC (0 to 4 hrs) in wild-type Sprague-Dawley rat treated with loperamide at 10 mg/kg, po by LC-MS/MS analysis; assay type: ADME, organism-based, Plasma; set-up: time < 4 hr, dose 10 mg/kg, route oral
Rattus norvegicus [6] = assay: Ratio of AUC (0 to 4 hrs) for metabolite to AUC (0 to 4 hrs) for parent compound in MDR1A knockout Sprague-Dawley rat at 10 mg/kg, po by LC-MS/MS analysis; assay type: ADME, organism-based; set-up: dose 10 mg/kg, route oral
Rattus norvegicus [7] = assay: Cmax in BCRP knockout Sprague-Dawley rat treated with loperamide at 10 mg/kg, po by LC-MS/MS analysis; assay type: ADME, organism-based; set-up: dose 10 mg/kg, route oral; procedure, shortened: as §1
Rattus norvegicus [8] = assay: AUC (infinity) in wild-type Sprague-Dawley rat treated with loperamide at 10 mg/kg, po by LC-MS/MS analysis; assay type: ADME, organism-based, Plasma; set-up: time infinity, dose 10 mg/kg, route oral; procedure, shortened: as §1
Rattus norvegicus [9] = assay: Ratio of AUC (0 to 4 hrs) for metabolite to AUC (0 to 4 hrs) for parent compound in wild-type Sprague-Dawley rat at 10 mg/kg, po by LC-MS/MS analysis; assay type: ADME, organism-based; set-up: dose 10 mg/kg, route oral
Rattus norvegicus [10] = assay: Cmax in MRP2 knockout Sprague-Dawley rat treated with loperamide at 10 mg/kg, po by LC-MS/MS analysis; assay type: ADME, organism-based; set-up: dose 10 mg/kg, route oral; procedure, shortened: as §1
Rattus norvegicus [11] = assay: AUC (infinity) in BCRP knockout Sprague-Dawley rat treated with loperamide at 10 mg/kg, po by LC-MS/MS analysis; assay type: ADME, organism-based, Plasma; set-up: time infinity, dose 10 mg/kg, route oral; procedure, shortened: as §1
Rattus norvegicus [12] = assay: AUC (infinity) in MRP2 knockout Sprague-Dawley rat treated with loperamide at 10 mg/kg, po by LC-MS/MS analysis; assay type: ADME, organism-based, Plasma; set-up: time infinity, dose 10 mg/kg, route oral; procedure, shortened: as §1
Rattus norvegicus [13] = assay: Ratio of AUC (0 to 4 hrs) for metabolite to AUC (0 to 4 hrs) for parent compound in MRP2 knockout Sprague-Dawley rat at 10 mg/kg, po by LC-MS/MS analysis; assay type: ADME, organism-based; set-up: dose 10 mg/kg, route oral

SMILES: CNC(=O)C(CCN1CCC(O)(c2ccc(Cl)cc2)CC1)(c1ccccc1)c1ccccc1
- Cmax (Rattus norvegicus [1]): 158 ng.Eq/ml
- Cmax (Rattus norvegicus [2]): 193 ng.Eq/ml
- AUC (Rattus norvegicus [3]): 635 ng.Eq.hr/ml
- Ratio AUC (Rattus norvegicus [4]): 3.3
- AUC (Rattus norvegicus [5]): 427 ng.Eq.hr/ml
- Ratio AUC (Rattus norvegicus [6]): 1
- Cmax (Rattus norvegicus [7]): 150 ng.Eq/ml
- AUC (Rattus norvegicus [8]): 1875 ng.Eq.hr/ml
- Ratio AUC (Rattus norvegicus [9]): 2.3
- Cmax (Rattus norvegicus [10]): 109 ng.Eq/ml
- AUC (Rattus norvegicus [11]): 3256 ng.Eq.hr/ml
- AUC (Rattus norvegicus [12]): 3658 ng.Eq/ml
- Ratio AUC (Rattus norvegicus [13]): 3.5
